# Screening results deposited in PubChem by several laboratories.
# Jurkat NFkB inh = inhibitors of induced NF-kB luciferase reporter, primary screen, TCR NF-kB activation inhibitor project, cell-based, luminescence, uHTS. inhibition, % at 4 µM. 330,000 tested, 0.53% active. Jurkat, PMA/ionomycin-induced NF-kB luciferase reporter. AID 435003, 2010; in the data active = inhibition above about 50%
# GPR7 antagonist = GPR7 receptor antagonists, primary screen, cell-based, fluorescence, single concentration. GPR7-expressing cells, fluorescence antagonist assay. inhibition, % at 4.4 µM. 290,000 tested, 1.1% active; in the data active = inhibition above about 16%, passing the limit was not always enough;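 note: cells stimulated with the agonist NPW; 0% = agonist with vehicle and 100% = vehicle without agonist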
# Target sequence (P48145 whole entry, looked up): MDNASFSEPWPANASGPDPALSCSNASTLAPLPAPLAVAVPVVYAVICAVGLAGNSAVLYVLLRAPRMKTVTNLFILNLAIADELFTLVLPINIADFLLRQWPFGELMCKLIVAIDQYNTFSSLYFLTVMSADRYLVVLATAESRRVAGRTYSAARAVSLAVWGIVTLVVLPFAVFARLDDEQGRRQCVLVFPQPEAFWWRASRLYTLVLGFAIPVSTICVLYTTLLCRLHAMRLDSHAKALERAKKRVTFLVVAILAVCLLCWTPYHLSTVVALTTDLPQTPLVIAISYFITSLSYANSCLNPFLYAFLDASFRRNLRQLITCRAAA
# HSF1 inh = HSF1 inhibitors in luciferase reporter cells, primary screen, cell-based, NIH3T3, luminescence | NIH3T3-HGL HSE-luciferase, MG132-induced, luminescence 8 h; hits give low values | activity change, negative = inhibition, % at 7.5 µM (by protocol) | 300,000 tested, 0.77% active;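 active = more than half of replicate wells show activity change below -50%, luminescence cut by over half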;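 note: luciferase reports HSF-1 transcriptional activity via heat shock element; 0% = median of DMSO wells and -100% = zero luminescence signal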
# T cruzi repl = inhibitors of intracellular T. cruzi growth, primary screen, luminescence, NIH3T3 host cells; 300,000 tested, 1.4% active; inhibition, % (test concentration not listed); T. cruzi beta-gal in NIH3T3, 90 h; AID 1885, 2009;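 active = mean inhibition across valid replicates above about 55%, limit read from the data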;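 note: signal also drops with host cell toxicity which is not excluded here; 0% = plate median of DMSO wells and 100% = zero luminescence signal; higher percent means less beta-gal luminescence so fewer parasites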
#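 Incubation – ≥90 h infection period, 3 h prior cell attachment · System – NIH/3T3 fibroblasts plus reporter T. cruzi · Doses – compound pinned at 50 nL/well, DMSO · Read-out basis – percent inhibition of parasite-derived β-gal signal · Signal – luminescent β-galactosidase signal after 60 min lysis · Also added – 5000 T. cruzi trypomastigotes/well · Medium – Low-serum DMEM with 2% FBS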
# 697 NFkB inh = inhibitors of PMA/ionomycin-induced NF-kB reporter, 697 cells, primary screen, B-cell NF-kB inhibitor project, cell-based, luminescence, uHTS. 697 B-cell NF-kB luciferase reporter, 16 h. inhibition, % at 4 µM. 330,000 tested, 0.33% active. AID 435022, 2010; in the data active = inhibition above about 35%
# HSF1 activator = HSF-1 activators, primary screen, NIH3T3-HGL cells, MG132 stress, luminescence, single point; 300,000 tested, 1.7% active; NIH3T3-HGL HSF-1 luciferase reporter, 8 h; 100% = twice DMSO control signal; activation, % at 9 µM; AID 504408, 2011;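 active = mean replicate activation of at least 50% with a set share of replicates each reaching 50%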;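 note: 0% = median of the neutral control wells and 100% = twice that signal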
# * marks the source's active call; other numbers are inactive results; · = no result shown. A selection: hits, their analogues and other compounds. The true share with any hit is near 4.8%.
SMILES,Jurkat NFkB inh,GPR7 antagonist,HSF1 inh,T cruzi repl,697 NFkB inh,HSF1 activator
c1ccc2[nH]c(Cn3nnc4ccccc43)nc2c1,25.6,·,-7.4,2.1,8.4,-4.8
Cc1cccc(Sc2ccc([N+](=O)[O-])cn2)c1,8.4,6.5,-5.3,2.6,17.4,-6.6
CCCN(CC(=O)Nc1ccccc1C)C(=O)c1ccc(Cl)c(S(=O)(=O)N2CCCC2)c1,-3.3,·,6.9,-6.2,7.1,4.1
O=[N+]([O-])c1cc([N+](=O)[O-])c(N2CCOCC2)cc1NCc1ccccc1,-15.1,-13.9,48.1,9.9,-16.7,108.7*
C/C(CC(=O)Nc1ccccn1)=N\NC(=O)c1ccc([N+](=O)[O-])cc1Cl,5.2,-15.7,2.1,-4.1,17.7,6.0
COc1cccc(C(=O)Nc2ccc3[nH]ncc3c2)c1,-69.8,-17.3,4.8,-0.9,-45.3,23.8
Cc1nc2ccc(S(=O)(=O)NC(C(=O)NCc3cccs3)C(C)C)cc2s1 (stereo not given),1.3,-5.0,-80.6*,5.2,7.5,-84.2
CCCCN(C)C(=S)Nc1ccc2nc(N3CCN(CC)CC3)cc(C)c2c1,-49.4,-7.7,-63.8*,24.2,-36.7,-70.6
Cc1ccc(-c2csc(NC(=O)CSc3nc4ccccc4c(=O)n3CCCN(C)C)n2)cc1,-5.4,-1.6,14.3,28.9,-13.3,19.3
Oc1c(N=NC(=S)Nc2ccccc2F)c2ccccc2n1Cc1ccccc1Cl,8.2,14.5,-5.2,68.0*,14.3,-2.6
c1ccc(COc2ccccc2CNC2CCCC2)cc1,-0.2,13.0,23.9,11.6,1.4,58.2*
O=C(Nc1ccc(N2CCOCC2)c(Cl)c1)c1ccc([N+](=O)[O-])o1,·,-0.6,108.0,22.0,·,140.6*
c1ccc(COc2ccccc2CNC23CC4CC(CC(C4)C2)C3)cc1,2.4,35.8*,3.9,56.2*,-29.7,5.2
O=C(c1cccc(Cl)c1)N1CCC(=O)N(C(CO)Cc2ccccc2)CC1 (stereo not given),6.9,·,-9.2,-13.5,26.6,4.7
CCOC(=O)C1CCCN(Cc2ccc(OCc3ccccc3)c(OC)c2)C1 (stereo not given),10.2,10.5,13.8,62.6*,-2.9,7.7
CCN(c1ccccc1)S(=O)(=O)c1ccc(Cl)c(C(=O)N(CC2CCCO2)C2CCS(=O)(=O)C2)c1 (stereo not given),-2.4,-20.2,-58.2*,18.5,-4.1,-64.1
O=C(NC1CCCC1)C(c1ccccc1)N(Cc1cccnc1)C(=O)Cc1cccs1 (stereo not given),-30.5,2.2,17.5,66.6*,1.3,54.6*
COc1ccc(CCNC(=O)[C@H](CC(C)C)NC(=O)N2CCn3c2nc2ccccc23)cc1OC,-19.1,2.7,27.3,19.2,6.4,56.1*
Cc1ccc(/C=C/C(=O)N2CCCC(C)C2)cc1 (stereo not given),-119.4,3.0,24.2,20.5,-123.1,64.9*
CCNC(=O)Nc1nc2ccccc2s1,-73.6,-2.3,22.6,-6.2,-71.8,39.6
Cc1ccc(-c2[nH]c3ccccc3c2C(C[N+](=O)[O-])c2ccco2)cc1 (stereo not given),22.9,16.7,27.5,30.5,-20.5,70.2*
CCOC(=O)c1nn(-c2ccc(Cl)cc2)c2nnc(Cc3ccccc3)c(=O)n12,6.9,5.7,-3.4,-3.9,-8.5,-23.2
COC(=O)c1ccc(OC(=O)CCN2c3ccccc3Sc3ccccc32)cc1,16.4,-10.1,13.9,-16.6,-1.4,26.9
CCn1nc([N+](=O)[O-])c(C(C#N)c2nc3cc(C(F)(F)F)ccc3s2)c(Cl)c1=O (stereo not given),0.3,-8.0,56.5,-15.6,13.8,64.1*
